# Experiments:
# [1] = Kinetic solubility of the compound in pH 7.4 phosphate buffer; type: physicochemical; details: read-out: Kinetic_solubility
# [2] = Permeability of the compound by PAMPA; type: physicochemical; details: for Papp: read-out: permeability
# Summary of the method: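 Passive diffusion measured by stirred double-sink PAMPA; permeability expressed in 10⁻⁶ cm/s.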
Compound,solubility kinetic [1],Papp [2],permeability [2]
Cc1ccccc1-c1nc(CN2CCC(C(=O)NCCCN3CCOCC3)CC2)c(C)o1,> 65 µg/mL,432 ×10⁻⁶ cm/s,
Cc1ccccc1-c1nc(CN2CCC(C(=O)NCCCN3CCCCC3)CC2)c(C)o1,> 65 µg/mL,34.5 ×10⁻⁶ cm/s,
Cc1cc(-c2nc(CN3CCC(C(=O)NCCCN4C[C@H](C)C[C@H](C)C4)CC3)co2)ccc1F,> 70 µg/mL,215 ×10⁻⁶ cm/s,
Cc1ccccc1-c1nc(CN2CCC(C(=O)NCCCN3CCC(C)CC3)CC2)c(C)o1,> 67 µg/mL,425 ×10⁻⁶ cm/s,
Cc1ccccc1-c1nc(CN2CCC(C(=O)N3CCN(CCN(C)C)CC3)CC2)c(C)o1,> 67 µg/mL,14 ×10⁻⁶ cm/s,
Cc1oc(-c2c(Br)cccc2Br)nc1CN1CCC(C(=O)NCCCN2C[C@H](C)C[C@H](C)C2)CC1,62.4 µg/mL,< 1 ×10⁻⁶ cm/s,
COc1cccc(Br)c1-c1nc(CN2CCC(C(=O)NCCCN3C[C@H](C)C[C@H](C)C3)CC2)c(C)o1,> 83 µg/mL,245 ×10⁻⁶ cm/s,
COc1cccc(F)c1-c1nc(CN2CCC(C(=O)NCCCN3C[C@H](C)C[C@H](C)C3)CC2)c(C)o1,> 74 µg/mL,,
Cc1cccc(F)c1-c1nc(CN2CCC(C(=O)NCCCN3C[C@H](C)C[C@H](C)C3)CC2)c(C)o1,> 72 µg/mL,234 ×10⁻⁶ cm/s,
Cc1cccc(Cl)c1-c1nc(CN2CCC(C(=O)NCCCN3C[C@H](C)C[C@H](C)C3)CC2)c(C)o1,> 74 µg/mL,196 ×10⁻⁶ cm/s,
Cc1ccccc1-c1nc(CN2CCC(C(=O)NCCCN3CC4CCCC(C4)C3)CC2)c(C)o1,> 71 µg/mL,331 ×10⁻⁶ cm/s,
Cc1oc(-c2c3ccccc3cc3ccccc23)nc1CN1CCC(C(=O)NCCCN2C[C@H](C)C[C@H](C)C2)CC1,62.1 µg/mL,,
Cc1ccccc1-c1nc(CN2CCC(C(=O)NCCCN3[C@H](C)CCC[C@@H]3C)CC2)c(C)o1,> 69 µg/mL,55.4 ×10⁻⁶ cm/s,
COc1cccc(OC)c1-c1nc(CN2CCC(C(=O)NCCCN3C[C@H](C)C[C@H](C)C3)CC2)c(C)o1,> 76 µg/mL,,
CCc1ccccc1-c1nc(CN2CCC(C(=O)NCCCN3C[C@H](C)C[C@H](C)C3)CC2)c(C)o1,55.9 µg/mL,106 ×10⁻⁶ cm/s,
Cc1cc(C)cc(-c2nc(CN3CCC(C(=O)NCCCN4C[C@H](C)C[C@H](C)C4)CC3)c(C)o2)c1,> 71 µg/mL,864 ×10⁻⁶ cm/s,
Cc1ccccc1-c1nc(CN2CCC(C(=O)NCCCN3CC(C)(C)CC(C)(C)C3)CC2)c(C)o1,,> 1400 ×10⁻⁶ cm/s,
CC[C@@H]1C[C@H](CC)CN(CCCNC(=O)C2CCN(Cc3nc(-c4c(F)cccc4F)oc3C)CC2)C1,,130 ×10⁻⁶ cm/s,
COc1cccc(Cl)c1-c1nc(CN2CCC(C(=O)NCCCN3C[C@H](C)C[C@H](C)C3)CC2)c(C)o1,> 76 µg/mL,51 ×10⁻⁶ cm/s,
Cc1ccc(-c2nc(CN3CCC(C(=O)NCCCN4C[C@H](C)C[C@H](C)C4)CC3)c(C)o2)cc1C,> 71 µg/mL,219 ×10⁻⁶ cm/s,
Cc1oc(-c2ccccc2Cl)nc1CN1CCC(C(=O)NCCCN2C[C@H](C)C[C@H](C)C2)CC1,> 72 µg/mL,352 ×10⁻⁶ cm/s,
Cc1ccccc1-c1nc(CN2CCC(C(=O)NCCCCN3C[C@H](C)C[C@H](C)C3)CC2)c(C)o1,> 71 µg/mL,288 ×10⁻⁶ cm/s,
Cc1cccc(Cl)c1-c1nc(CN2CCC(C(=O)NCCCN3CCC(C)(C)CC3)CC2)c(C)o1,> 74 µg/mL,,
CCN(CC)CCCCNC(=O)C1CCN(Cc2nc(-c3ccc(OC)c(OC)c3)oc2C)CC1,> 72 µg/mL,10.4 ×10⁻⁶ cm/s,
Cc1cccc(-c2nc(CN3CCC(C(=O)NCCCN4C[C@H](C)C[C@H](C)C4)CC3)c(C)o2)c1,> 69 µg/mL,279 ×10⁻⁶ cm/s,
Cc1ccccc1-c1nc(CN2CCC(C(=O)NCCCN3C[C@H](C)C[C@H](C)C3)CC2)c(C)s1,> 71 µg/mL,,
Cc1ccccc1-c1nc(CN2CCC(C(=O)NCCCN3CCC(C)(C)CC3)CC2)c(C)o1,> 69 µg/mL,241 ×10⁻⁶ cm/s,
COc1cccc(C)c1-c1nc(CN2CCC(C(=O)NCCCN3C[C@H](C)C[C@H](C)C3)CC2)c(C)o1,> 73 µg/mL,198 ×10⁻⁶ cm/s,

Compound,solubility kinetic [1],Papp [2],permeability [2]
Cc1oc(-c2c(C)c(C)c(C)c(C)c2C)nc1CN1CCC(C(=O)NCCCN2C[C@H](C)C[C@H](C)C2)CC1,,455 ×10⁻⁶ cm/s,
Cc1ccccc1-c1nc(CN2CCC(C(=O)N3CCN(C4CCN(C)CC4)CC3)CC2)c(C)o1,> 71 µg/mL,< 3.2 ×10⁻⁶ cm/s,
Cc1oc(-c2c(Cl)cccc2Br)nc1CN1CCC(C(=O)NCCCN2C[C@H](C)C[C@H](C)C2)CC1,> 83 µg/mL,,
Cc1ccc2ccccc2c1-c1nc(CN2CCC(C(=O)NCCCN3C[C@H](C)C[C@H](C)C3)CC2)c(C)o1,> 76 µg/mL,547 ×10⁻⁶ cm/s,
COc1ccc(-c2nc(CN3CCC(C(=O)NCCCN4C[C@H](C)C[C@H](C)C4)CC3)c(C)o2)cc1OC,> 76 µg/mL,81.9 ×10⁻⁶ cm/s,
Cc1cccc(C)c1-c1nc(CN2CCC(C(=O)NCCCN3C[C@H](C)C[C@H](C)C3)CC2)c(C)o1,55.9 µg/mL,254 ×10⁻⁶ cm/s,
Cc1oc(-c2c(Cl)cccc2Cl)nc1CN1CCC(C(=O)NCCCN2C[C@H](C)C[C@H](C)C2)CC1,> 77 µg/mL,,
Cc1oc(-c2c(Cl)cccc2C(F)(F)F)nc1CN1CCC(C(=O)NCCCN2C[C@H](C)C[C@H](C)C2)CC1,65.1 µg/mL,,
CC[C@@H]1C[C@H](CC)CN(CCCNC(=O)C2CCN(Cc3nc(-c4ccccc4C)oc3C)CC2)C1,,,1267 ×10⁻⁶ cm/s
Cc1ccc(C)c(-c2nc(CN3CCC(C(=O)NCCCN4C[C@H](C)C[C@H](C)C4)CC3)c(C)o2)c1,56.1 µg/mL,,
CCCN(CCC)CCNC(=O)C1CCN(Cc2nc(-c3ccccc3C)oc2C)CC1,> 65 µg/mL,913 ×10⁻⁶ cm/s,
Cc1ccc(-c2nc(CN3CCC(C(=O)NCCCN4C[C@H](C)C[C@H](C)C4)CC3)c(C)o2)c(C)c1,> 71 µg/mL,353 ×10⁻⁶ cm/s,
Cc1oc(-c2ccc(Cl)cc2)nc1CN1CCC(C(=O)NCCCN2C[C@H](C)C[C@H](C)C2)CC1,> 72 µg/mL,> 635 ×10⁻⁶ cm/s,
Cc1cccc(Cl)c1-c1nc(CN2CCC(C(=O)NCCCN3CCC(C(C)C)CC3)CC2)c(C)o1,> 76 µg/mL,,
Cc1oc(-c2cccc3ccccc23)nc1CN1CCC(C(=O)NCCCN2C[C@H](C)C[C@H](C)C2)CC1,> 74 µg/mL,,
Cc1ccccc1-c1nc(CN2CCC(C(=O)NCCCN3CCC(C(C)C)CC3)CC2)c(C)o1,> 71 µg/mL,396 ×10⁻⁶ cm/s,
Cc1ccc(-c2nc(CN3CCC(C(=O)NCCCN4C[C@H](C)C[C@H](C)C4)CC3)c(C)o2)cc1,> 69 µg/mL,274 ×10⁻⁶ cm/s,
Cc1oc(-c2c(F)cccc2F)nc1CN1CCC(C(=O)NCCCN2C[C@H](C)C[C@H](C)C2)CC1,> 72 µg/mL,82.4 ×10⁻⁶ cm/s,
Cc1oc(-c2cccc(Cl)c2)nc1CN1CCC(C(=O)NCCCN2C[C@H](C)C[C@H](C)C2)CC1,> 72 µg/mL,615 ×10⁻⁶ cm/s,
Cc1ccccc1-c1nc(CN2CCC(C(=O)NCCCN3C[C@H](C)C[C@H](C)C3)CC2)c(C)o1,53.9 µg/mL,489 ×10⁻⁶ cm/s,
Cc1ccccc1-c1nc(CN2CCC(C(=O)NCCN3C[C@H](C)C[C@H](C)C3)CC2)c(C)o1,> 67 µg/mL,712 ×10⁻⁶ cm/s,
Cc1cc(-c2nc(CN3CCC(C(=O)NCCCN4CCC(C(C)C)CC4)CC3)co2)ccc1F,> 72 µg/mL,276 ×10⁻⁶ cm/s,
Cc1ccccc1-c1nc(CN2CCC(C(=O)NCCCN3CCCC(C)C3)CC2)c(C)o1 (racemic),> 67 µg/mL,,
Cc1ccccc1-c1nc(CN2CCC(C(=O)NCCCN3CCCC(CC(C)C)C3)CC2)c(C)o1 (racemic),54.9 µg/mL,3 ×10⁻⁶ cm/s,
Cc1ccccc1-c1nc(CN2CCC(C(=O)NCCCN3C[C@H](C)C[C@@H](C)C3)CC2)c(C)o1 (racemic),> 69 µg/mL,554 ×10⁻⁶ cm/s,
Cc1ccccc1-c1nc(CN2CCC(C(=O)NCCCN3CCCC(C(C)C)C3)CC2)c(C)o1 (racemic),> 71 µg/mL,,
Cc1cccc(Cl)c1-c1nc(CN2CCC(C(=O)NCCCN3CCCC(C)C3)CC2)c(C)o1 (racemic),52.6 µg/mL,651 ×10⁻⁶ cm/s,

# From ChEMBL document CHEMBL4038306, “Development of an Aryloxazole Class of Hepatitis C Virus Inhibitors Targeting the Entry Stage of the Viral Replication Cycle” (J Med Chem, 2017)
